From ChEMBL document CHEMBL1128448, “Synthesis and antifungal activity of new azole derivatives containing an N-acylmorpholine ring” (1995)
Converted amounts (≈) assume the structure as drawn.

Key:
Pichia kudriavzevii [1] = experiment: Evaluation of In vitro antifungal activity against Candida krusei C64 by broth macro dilution method; format: functional
Method in brief: (§1)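 Yeast MIC and MFC by broth macrodilution per NCCLS M27-P in RPMI-1640 buffered with 0.165 M MOPS. Fluconazole in sterile water, other drugs in DMSO. C. parapsilosis ATCC 22019 is the reference strain in each run. MIC is the lowest concentration with turbidity ≤ the 80% inhibition standard. For MFC, 0.04 mL from clear tubes is plated on Sabouraud agar; MFC is the lowest concentration giving ≤1 colony.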

Candida tropicalis = experiment: Evaluation of In vitro antifungal activity against Candida tropicalis 50 by broth macro dilution method; format: functional; method in brief: as §1
Nakaseomyces glabratus = experiment: Evaluation of In vitro antifungal activity against Torulopsis glabrata 78 by broth macro dilution method; format: functional; method in brief: as §1
Trichophyton rubrum = experiment: In vitro evaluation of minimum inhibitory concentration against Trichophyton rubrum 90; format: functional
Method in brief: (§2)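 Stocks are 800 μg/mL in 50% ethanol. Each plate gets 10 μL of inoculum at 10^5 cfu/mL. Incubation at 25 °C, 48 h for yeasts and 120 h for dermatophytes and molds. Organisms are ATCC strains or clinical isolates.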

Mus sp. [2] = experiment: In vivo evaluation of % survival rate after peroral administration on 7th day at dose 1 mg/kg; format: functional; conditions: Mus sp., po
Candida albicans [3] = experiment: Evaluation of In vitro antifungal activity against Candida albicans 31 by broth macro dilution method; format: functional; method in brief: as §1
Pichia kudriavzevii [4] = experiment: Evaluation of In vitro antifungal activity against Candida krusei 70 by broth macro dilution method; format: functional; method in brief: as §1
Rhodotorula mucilaginosa = experiment: In vitro evaluation of minimum inhibitory concentration against Rhodotorula rubra 16; format: functional; conditions: Rhodotorula mucilaginosa; read-out: MIC; method in brief: as §2
Kluyveromyces marxianus [5] = experiment: Evaluation of In vitro antifungal activity against yeasts by broth macro dilution method; format: functional; method in brief: as §1
Kluyveromyces marxianus [6] = experiment: Evaluation of In vitro antifungal activity against Candida pseudotropicalis ATCC 28838 by broth macro dilution method; format: functional; method in brief: as §1
Trichophyton benhamiae = experiment: In vitro evaluation of minimum inhibitory concentration against Trichophyton mentagrophytes 23; format: functional, Arthroderma benhamiae; conditions: Trichophyton benhamiae; read-out: MIC; method in brief: as §2
Rattus norvegicus [7] = experiment: In vivo evaluation of antifungal activity against vaginal candidosis in rat at dose 0.1 mg/kg on 15th day; format: functional
Method in brief: (§3)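 Groups of 10 female Wistar rats given estradiol 25 mg/kg sc on day -5, then vaginally inoculated with C. albicans on day 0. Infection is confirmed by culture of day-3 swabs. Compound is dosed orally once daily on days 3–5; controls get vehicle. Cure is scored by culture of vaginal swabs taken on days 10 and 15.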

Cryptococcus neoformans [8] = experiment: Evaluation of In vitro antifungal activity against Cryptococcus neoformans 87 by broth macro dilution method; format: functional; method in brief: as §1
Candida albicans [9] = experiment: Evaluation of In vitro antifungal activity against Candida albicans C52 by broth macro dilution method; format: functional; method in brief: as §1
Mus sp. [10] = experiment: In vivo evaluation of % survival rate after peroral administration on 3rd day at dose 1 mg/kg; format: functional; conditions: Mus sp., po
Mus sp. [11] = experiment: In vivo evaluation of % survival rate after peroral administration on 5th day at dose 1 mg/kg; format: functional; conditions: Mus sp., po
Candida albicans [12] = experiment: In vitro evaluation of minimum inhibitory concentration against Candida albicans 76; format: functional; conditions: Candida albicans; read-out: MIC; method in brief: as §2
Rattus norvegicus [13] = experiment: In vivo evaluation of antifungal activity against vaginal candidosis in rat at dose 0.1 mg/kg on 10th day; format: functional; method in brief: as §3
Cryptococcus neoformans [14] = experiment: Evaluation of In vitro antifungal activity against Cryptococcus neoformans 74 by broth macro dilution method; format: functional; method in brief: as §1
Candida parapsilosis [15] = experiment: Evaluation of In vitro antifungal activity against Candida parapsilosis C74 by broth macro dilution method; format: functional; conditions: Lodderomyces parapsilosis; method in brief: as §1
Nannizzia gypsea = experiment: In vitro evaluation of minimum inhibitory concentration against Microsporum gypseum 22; format: functional; method in brief: as §2
[16] = system: Meyerozyma guilliermondii; experiment: In vitro evaluation of minimum inhibitory concentration against Candida guilliermondii 26; format: functional; method in brief: as §2
Candida albicans [17] = experiment: Evaluation of In vitro antifungal activity against Candida albicans ATCC 10231 by broth macro dilution method; format: functional; method in brief: as §1
Candida albicans [18] = experiment: Evaluation of In vitro antifungal activity against Candida albicans 2.01 by broth macro dilution method; format: functional; method in brief: as §1
Candida albicans [19] = experiment: Evaluation of […] antifungal activity against Candida albicans 60 by broth macro dilution method; format: functional; method in brief: as §1
Candida parapsilosis [20] = experiment: In vitro evaluation of minimum inhibitory concentration against Candida parapsilosis 61; format: functional; method in brief: as §2

Compound: C[C@@H](NC(=O)c1ccc(C(F)(F)F)cc1)[C@](O)(Cn1cncn1)c1ccc(F)cc1F
- MFC (Pichia kudriavzevii [1]): 16 µg/mL (≈ 36.3 µM)
- MIC (Pichia kudriavzevii [1]): 4 µg/mL (≈ 9.08 µM)
- MFC (Candida tropicalis): > 64 µg/mL
- MIC (Candida tropicalis): 1 µg/mL (≈ 2.27 µM)
- MFC (Nakaseomyces glabratus): > 64 µg/mL
- MIC (Nakaseomyces glabratus): 8 µg/mL (≈ 18.2 µM)
- MIC (Trichophyton rubrum): 10 µg/mL (≈ 22.7 µM)
- survival at 1 mg/kg (Mus sp. [2]): 100%
- MFC (Candida albicans [3]): > 64 µg/mL
- MIC (Candida albicans [3]): < 0.031 µg/mL
- MFC (Pichia kudriavzevii [4]): 8 µg/mL (≈ 18.2 µM)
- MIC (Pichia kudriavzevii [4]): 2 µg/mL (≈ 4.54 µM)
- MIC (Rhodotorula mucilaginosa): 1.25 µg/mL (≈ 2.84 µM)
- MIC (Kluyveromyces marxianus [5]): < 0.031 µg/mL
- MFC (Kluyveromyces marxianus [6]): 2 µg/mL (≈ 4.54 µM)
- MIC (Trichophyton benhamiae): 40 µg/mL (≈ 90.8 µM)
- Cure rate (Rattus norvegicus [7]): 20%
- MFC (Cryptococcus neoformans [8]): > 64 µg/mL
- MIC (Cryptococcus neoformans [8]): 0.5 µg/mL (≈ 1.14 µM)
- MFC (Candida albicans [9]): > 64 µg/mL
- MIC (Candida albicans [9]): < 0.031 µg/mL
- survival at 1 mg/kg (Mus sp. [10]): 100%
- survival at 1 mg/kg (Mus sp. [11]): 100%
- MIC (Candida albicans [12]): 80 µg/mL (≈ 182 µM)
- Cure rate (Rattus norvegicus [13]): 0%
- MFC (Cryptococcus neoformans [14]): > 64 µg/mL
- MIC (Cryptococcus neoformans [14]): < 0.031 µg/mL
- MFC (Candida parapsilosis [15]): 0.125 µg/mL (≈ 0.284 µM)
- MIC (Candida parapsilosis [15]): ≤ 0.031 µg/mL
- MIC (Nannizzia gypsea): 10 µg/mL (≈ 22.7 µM)
- MIC [16]: 0.63 µg/mL (≈ 1.43 µM)
- MFC (Candida albicans [17]): > 64 µg/mL
- MIC (Candida albicans [17]): 0.063 µg/mL (≈ 0.143 µM)
- MFC (Candida albicans [18]): > 64 µg/mL
- MIC (Candida albicans [18]): 0.125 µg/mL (≈ 0.284 µM)
- MIC (Candida albicans [19]): < 0.031 µg/mL
- MIC (Candida parapsilosis [20]): 2.5 µg/mL (≈ 5.68 µM)
